According to paper PMC2199097 (The Journal of Experimental Medicine, 1997):

System: CXCR4
Test: Ca2+ mobilization assay in SupT1 cells
Format: cell-based, human
Settings: SupT1 cells expressing CXCR4, Fura-2, 500 ng/ml SDF-1α, without ALX40-4C
How it was run: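 SupT1 cells were loaded with 2.5 μM Fura-2/AM for 1 h at 37°C in the dark, allowed to efflux 15 min in PBS, then resuspended at 2 × 10⁶ cells/ml in Dulbecco's PBS with calcium and magnesium. Test compound (10–50 μM) was added, and SDF-1α (500 ng/ml) followed ∼90 s later. The Ca²⁺ signal was read on a luminescence spectrometer.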

## SDF-1α: the chemokine stromal-derived factor (SDF)-1α (Peprotech)
  Ca2+ mobilization response to SDF-1α: normally respond to SDF-1α
